Key:
Assay type in all cases: functional
Hepatocyte [1] = experiment: Hepatoprotective activity against D-galactosamine/TNFalpha-induced cell death in mouse hepatocytes assessed cell survival rate at 100 uM administered before 30 mins of TNFalpha challenge measured after 18 hrs by MTT assay
In short: (§1)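 Primary mouse hepatocytes, isolated by collagenase perfusion, were cultured in William's E medium with 10% calf serum, dexamethasone and insulin at 1.5×10^4 cells/well. TNF-α (100 ng/mL) was added 30 min later. Viability was read by MTT after 18 h. Values are mean ± SD, n = 4 (normal and control n = 8), with Student's t-test versus control.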

Hepatocyte [2] = experiment: Hepatoprotective activity in mouse hepatocytes assessed protection against D-galactosamine/TNFalpha-induced cell death at 200 uM administered before 30 mins of TNFalpha challenge measured after 18 hrs; in short: as §1
Hepatocyte [3] = experiment: Hepatoprotective activity in mouse hepatocytes assessed inhibition of D-galactosamine/TNFalpha-induced cell death at 200 uM administered before 30 mins of TNFalpha challenge measured after 18 hrs; in short: as §1
Hepatocyte [4] = experiment: Hepatoprotective activity in mouse hepatocytes assessed protection against D-galactosamine/TNFalpha-induced cell death at 50 uM administered before 30 mins of TNFalpha challenge measured after 18 hrs; in short: as §1
Hepatocyte [5] = experiment: Hepatoprotective activity against D-galactosamine/TNFalpha-induced cell death in mouse hepatocytes assessed cell survival rate at 200 uM administered before 30 mins of TNFalpha challenge measured after 18 hrs by MTT assay; in short: as §1
Hepatocyte [6] = experiment: Hepatoprotective activity in mouse hepatocytes assessed inhibition of D-galactosamine/TNFalpha-induced cell death dosed administered before 30 mins of TNFalpha challenge measured after 18 hrs; in short: as §1
Hepatocyte [7] = experiment: Hepatoprotective activity in mouse hepatocytes assessed inhibition of D-galactosamine/TNFalpha-induced cell death at 100 uM administered before 30 mins of TNFalpha challenge measured after 18 hrs; in short: as §1
Hepatocyte [8] = experiment: Hepatoprotective activity in mouse hepatocytes assessed inhibition of D-galactosamine/TNFalpha-induced cell death at 50 uM administered before 30 mins of TNFalpha challenge measured after 18 hrs; in short: as §1
Hepatocyte [9] = experiment: Hepatoprotective activity against D-galactosamine/TNFalpha-induced cell death in mouse hepatocytes assessed cell survival rate at 50 uM administered before 30 mins of TNFalpha challenge measured after 18 hrs by MTT assay; in short: as §1
Hepatocyte [10] = experiment: Hepatoprotective activity in mouse hepatocytes assessed protection against D-galactosamine/TNFalpha-induced cell death at 100 uM administered before 30 mins of TNFalpha challenge measured after 18 hrs; in short: as §1

CC(C)(O)[C@@H]1CC[C@@](C)([C@H]2CC[C@]3(C)[C@@H]2[C@H](O)C[C@@H]2[C@@]4(C)CC[C@H](O)C(C)(C)[C@@H]4[C@@H](O[C@@H]4O[C@H](CO)[C@@H](O)[C@H](O)[C@H]4O)C[C@]23C)O1
Survival (Hepatocyte [1]): 48.7%
Activity (Hepatocyte [2]): 39%
inhibition (INH) (Hepatocyte [3]): 91.5%
Activity (Hepatocyte [4]): 13.6%
Survival (Hepatocyte [5]): 57.2%
IC50 (Hepatocyte [6]): 74.8 µM
inhibition (INH) (Hepatocyte [7]): 62.8%
inhibition (INH) (Hepatocyte [8]): 31.8%
Survival (Hepatocyte [9]): 39.4%
Activity (Hepatocyte [10]): 26.8%

CC(=O)OC[C@H]1O[C@@H](O[C@H]2C[C@]3(C)[C@H](C[C@@H](O)[C@@H]4[C@@H]([C@]5(C)CC[C@@H](C(C)(C)O)O5)CC[C@]43C)[C@@]3(C)CC[C@H](O)C(C)(C)[C@H]23)[C@H](O[C@@H]2OC[C@@H](O)[C@H](O)[C@H]2O)[C@@H](O)[C@@H]1O [GINSENOSIDE R2]
Survival (Hepatocyte [1]): 51.7%
Activity (Hepatocyte [2]): 61.3%
inhibition (INH) (Hepatocyte [3]): 143.8%
Activity (Hepatocyte [4]): 19%
Survival (Hepatocyte [5]): 72.9%
IC50 (Hepatocyte [6]): 63.2 µM
inhibition (INH) (Hepatocyte [7]): 72.9%
inhibition (INH) (Hepatocyte [8]): 44.7%
Survival (Hepatocyte [9]): 43.2%
Activity (Hepatocyte [10]): 31.1%

CC1(C)O[C@](C)([C@H]2CC[C@]3(C)[C@@H]2[C@H](O)C[C@@H]2[C@@]4(C)CC[C@H](O)C(C)(C)[C@@H]4[C@@H](O[C@@H]4O[C@H](CO)[C@@H](O)[C@H](O)[C@H]4O)C[C@]23C)CC[C@H]1O [GINSENOSIDE R10]
Survival (Hepatocyte [1]): 38.3%
Activity (Hepatocyte [2]): 7.6%
inhibition (INH) (Hepatocyte [3]): 17.8%
Activity (Hepatocyte [4]): 16%
Survival (Hepatocyte [5]): 35.2%
inhibition (INH) (Hepatocyte [7]): 28%
inhibition (INH) (Hepatocyte [8]): 37.6%
Survival (Hepatocyte [9]): 41.1%
Activity (Hepatocyte [10]): 12%

CC(C)=CCC[C@](C)(O[C@@H]1O[C@H](CO)[C@@H](O)[C@H](O)[C@H]1O)[C@H]1CC[C@]2(C)[C@@H]1[C@H](O)C[C@@H]1[C@@]3(C)CC[C@H](O)C(C)(C)[C@@H]3[C@@H](O[C@@H]3O[C@H](CO)[C@@H](O)[C@H](O)[C@H]3O)C[C@]12C [GINSENOSIDE RG1]
Survival (Hepatocyte [1]): 42%
Activity (Hepatocyte [2]): 26.2%
inhibition (INH) (Hepatocyte [3]): 61.4%
Activity (Hepatocyte [4]): 16.7%
Survival (Hepatocyte [5]): 48.3%
IC50 (Hepatocyte [6]): 111 µM
inhibition (INH) (Hepatocyte [7]): 40.6%
inhibition (INH) (Hepatocyte [8]): 39.3%
Survival (Hepatocyte [9]): 41.6%
Activity (Hepatocyte [10]): 17.3%

CO[C@@](C)(CCC=C(C)C)[C@H]1CC[C@]2(C)[C@@H]1[C@H](O)C[C@@H]1[C@@]3(C)CC[C@H](O)C(C)(C)[C@@H]3[C@@H](O[C@@H]3O[C@H](CO)[C@@H](O)[C@H](O)[C@H]3O)C[C@]12C [GINSENOSIDE RH5]
inhibition (INH) (Hepatocyte [3]): -24%
Activity (Hepatocyte [4]): 13.1%
inhibition (INH) (Hepatocyte [7]): 27.9%
inhibition (INH) (Hepatocyte [8]): 23.5%
Survival (Hepatocyte [9]): 36.9%

CC(C)=CC/C=C(\C)[C@H]1CC[C@]2(C)[C@@H]1[C@H](O)C[C@@H]1[C@@]3(C)CC[C@H](O)C(C)(C)[C@@H]3[C@@H](O[C@@H]3O[C@H](CO)[C@@H](O)[C@H](O)[C@H]3O)C[C@]12C [GINSENOSIDE RH4]
Survival (Hepatocyte [1]): 45%
Activity (Hepatocyte [2]): 35.1%
inhibition (INH) (Hepatocyte [3]): 67.1%
Activity (Hepatocyte [4]): 8%
Survival (Hepatocyte [5]): 50%
IC50 (Hepatocyte [6]): 97 µM
inhibition (INH) (Hepatocyte [7]): 50.6%
inhibition (INH) (Hepatocyte [8]): 13.7%
Survival (Hepatocyte [9]): 34%
Activity (Hepatocyte [10]): 24.8%

CC1(C)[C@@H](O[C@H]2O[C@H](C(=O)O)[C@@H](O)[C@H](O)[C@H]2O[C@@H]2O[C@H](C(=O)O)[C@@H](O)[C@H](O)[C@H]2O)CC[C@]2(C)[C@H]3C(=O)C=C4[C@@H]5C[C@@](C)(C(=O)O)CC[C@]5(C)CC[C@@]4(C)[C@]3(C)CC[C@@H]12 [GLYCYRRHIZIN]
Survival (Hepatocyte [1]): 33.4%
Activity (Hepatocyte [2]): 8.7%
inhibition (INH) (Hepatocyte [3]): 20.3%
Activity (Hepatocyte [4]): 1%
Survival (Hepatocyte [5]): 36.2%
IC50 (Hepatocyte [6]): > 200 µM
inhibition (INH) (Hepatocyte [7]): 11.1%
inhibition (INH) (Hepatocyte [8]): 11%
Survival (Hepatocyte [9]): 33%
Activity (Hepatocyte [10]): 4.8%

CC(C)(O)[C@@H]1CC[C@@](C)([C@H]2CC[C@]3(C)[C@@H]2[C@H](O)C[C@@H]2[C@@]4(C)CC[C@H](O)C(C)(C)[C@@H]4[C@@H](O)C[C@]23C)O1 [PROTOPANAXATRIOL OXIDE II]
Survival (Hepatocyte [1]): 45.3%
Activity (Hepatocyte [2]): 92.2%
inhibition (INH) (Hepatocyte [3]): 209.9%
Activity (Hepatocyte [4]): 17.9%
Survival (Hepatocyte [5]): 92.6%
IC50 (Hepatocyte [6]): 74 µM
inhibition (INH) (Hepatocyte [7]): 51.7%
inhibition (INH) (Hepatocyte [8]): 34.5%
Survival (Hepatocyte [9]): 40.2%
Activity (Hepatocyte [10]): 22.2%

CC(C)=CCC[C@](C)(O[C@@H]1O[C@H](CO)[C@@H](O)[C@H](O)[C@H]1O)[C@H]1CC[C@]2(C)[C@@H]1[C@H](O)C[C@@H]1[C@@]3(C)CC[C@H](O[C@@H]4O[C@H](CO)[C@@H](O)[C@H](O)[C@H]4O[C@@H]4O[C@H](CO)[C@@H](O)[C@H](O)[C@H]4O)C(C)(C)[C@@H]3CC[C@]12C [GINSENOSIDE RD]
Survival (Hepatocyte [1]): 35.9%
Activity (Hepatocyte [2]): 16.8%
inhibition (INH) (Hepatocyte [3]): 39.1%
Activity (Hepatocyte [4]): 7.4%
Survival (Hepatocyte [5]): 41.8%
inhibition (INH) (Hepatocyte [7]): 19.5%
inhibition (INH) (Hepatocyte [8]): 17.5%
Survival (Hepatocyte [9]): 35.3%
Activity (Hepatocyte [10]): 8.4%

C=C(C)C(=O)CC[C@](C)(O[C@@H]1O[C@H](CO)[C@@H](O)[C@H](O)[C@H]1O)[C@H]1CC[C@]2(C)[C@@H]1[C@H](O)C[C@@H]1[C@@]3(C)CC[C@H](O)C(C)(C)[C@@H]3[C@@H](O[C@@H]3O[C@H](CO)[C@@H](O)[C@H](O)[C@H]3O)C[C@]12C
Survival (Hepatocyte [1]): 38.4%
Activity (Hepatocyte [2]): 20.5%
inhibition (INH) (Hepatocyte [3]): 48.2%
Activity (Hepatocyte [4]): 8.2%
Survival (Hepatocyte [5]): 44.3%
inhibition (INH) (Hepatocyte [7]): 28.3%
inhibition (INH) (Hepatocyte [8]): 19.2%
Survival (Hepatocyte [9]): 35.6%
Activity (Hepatocyte [10]): 12%

CC(C)=CCC[C@](C)(O[C@@H]1O[C@H](CO[C@@H]2O[C@@H](CO)[C@H](O)[C@H]2O)[C@@H](O)[C@H](O)[C@H]1O)[C@H]1CC[C@]2(C)[C@@H]1[C@H](O)C[C@@H]1[C@@]3(C)CC[C@H](O[C@@H]4O[C@H](CO)[C@@H](O)[C@H](O)[C@H]4O[C@@H]4O[C@H](CO)[C@@H](O)[C@H](O)[C@H]4O)C(C)(C)[C@@H]3CC[C@]12C [GINSENOSIDE RC]
Survival (Hepatocyte [1]): 31.4%
inhibition (INH) (Hepatocyte [3]): -11.3%
Activity (Hepatocyte [4]): 3.2%
Survival (Hepatocyte [5]): 26.7%
inhibition (INH) (Hepatocyte [7]): 4.4%
inhibition (INH) (Hepatocyte [8]): 6.7%
Survival (Hepatocyte [9]): 32.1%
Activity (Hepatocyte [10]): 1.9%

CC(C)=CCC[C@](C)(O[C@@H]1O[C@H](CO[C@@H]2O[C@H](CO)[C@@H](O)[C@H](O)[C@H]2O)[C@@H](O)[C@H](O)[C@H]1O)[C@H]1CC[C@]2(C)[C@@H]1[C@H](O)C[C@@H]1[C@@]3(C)CC[C@H](O[C@@H]4O[C@H](CO)[C@@H](O)[C@H](O)[C@H]4O[C@@H]4O[C@H](CO)[C@@H](O)[C@H](O)[C@H]4O)C(C)(C)[C@@H]3CC[C@]12C [GINSENOSIDE RB1]
Survival (Hepatocyte [1]): 36%
Activity (Hepatocyte [2]): 13.7%
inhibition (INH) (Hepatocyte [3]): 31.9%
Activity (Hepatocyte [4]): 6%
Survival (Hepatocyte [5]): 39.6%
inhibition (INH) (Hepatocyte [7]): 19.8%
inhibition (INH) (Hepatocyte [8]): 14.3%
Survival (Hepatocyte [9]): 34.4%
Activity (Hepatocyte [10]): 8.5%
